APP 5'UTR act – APP 5'UTR luciferase reporter activation; SH-SY5Y APP 5'UTR luciferase reporter, luminescence; zero percent = DMSO vehicle wells; activation, % at 2 µM; hit rate 1% among 190,000; AID 1276;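 active means activation above a set limit, based on mean plus 3 SD of controls, cut at about 140% in these data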
STAT3 blocker – STAT3 signaling inhibition; U3A cells, IL-6 STAT3-luciferase reporter, luminescence; host cell line lacks STAT1; inhibition, % at 5.5 µM; hit rate 0.89% among 190,000; AID 862;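 active means inhibition above the mean inhibition across all screened compounds plus 3 SD, cut at about 44% in these data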;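 further: 0% = DMSO only wells and 100% = 100 µM nifuroxazide control wells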
NF-kB expr up – compounds increasing NF-kB expression in human neuronal cells. hit rate 1.6% among 190,000. NF-kB reporter expression; stronger effect = higher value. fold change at 12.5 µM; in the data active means fold change above about 3.3
STAT1 blocker – inhibitors of IFN-gamma induced STAT1 signaling | hit rate 0.35% among 200,000 | inhibition, % at 5.5 µM | NIH 3T3 STAT1-luciferase reporter, luminescence;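 active means inhibition above a set limit, the mean inhibition across all tested compounds plus 3 SD, cut at about 34% in these data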;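 further: 0% = IFN-gamma with DMSO and 100% = IFN-gamma with 300 µM nifuroxazide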
STAT1 activator – STAT1 signaling activation. NIH 3T3 STAT1-luciferase reporter, IFN-gamma, luminescence; 100% = IFN-gamma alone, no compound. activation (% of control), % at 5.5 µM. hit rate 2.6% among 200,000;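 active means activation above the screen-wide mean activation plus 3 SD, cut at about 130% in these data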;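 further: raw ratio to IFN-gamma control signal so 100% means no change and 0% no light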
STAT3 activator – increases IL-6 driven STAT3 reporter signal. U3A cells, IL-6 STAT3-luciferase reporter, luminescence; 100% = signal with IL-6 EC80 alone. activation (% of control), % at 5.6 µM. hit rate 0.91% among 190,000;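 active means activation above the screen-wide mean of compound activation plus 3 SD, cut at about 130% in these data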;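 further: 0% = background luminescence of wells with medium and substrate only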
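Material: STAT1-lacking human U3A cells, STAT3 luciferase reporter | Benchmarks: IL-6-only wells as 100% reference | Probe or stimulus: IL-6 (33 ng/mL) | Timing: Compound 1 h, then IL-6 6 h at 37 °C | Detection: Luminescence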
Active calls of the source: *; nt = no result given. Sampled rows, rich in hits. Any-hit rate of the full collection: about 5.1%.

SMILES	APP 5'UTR act	STAT3 blocker	NF-kB expr up	STAT1 blocker	STAT1 activator	STAT3 activator
COc1ccccc1NC(=O)c1ccc(-c2ccccc2[N+](=O)[O-])o1	45.7	13.0	1.9	-55.8	149.7*	90.8
O=C(/C=C/c1ccc(F)cc1)NCCC1=CCCCC1	24.0	-0.8	2.27	-19.0	117.4	106.2
Cc1cc(C)cc(OCC(=O)Nc2ccc3c(c2)C(=O)c2ccccc2C3=O)c1	10.5	4.6	1.1	7.0	93.7	99.1
COc1cccc(-c2cc(C(=O)N3CCCCCC3)no2)c1	150.8*	28.2	7.17*	-24.9	122.3	80.8
Cc1ccc(S(=O)(=O)NNC(=O)C(=O)NNS(=O)(=O)c2ccc(C)cc2)cc1	6.0	4.9	1.13	4.3	94.3	99.0
CCN=c1scc(-c2ccc(F)cc2)n1/N=C/c1ccccn1	106.9	24.2	5.02*	-40.8	137.6*	85.1
C/C(CC(=O)NC(C)(C)C)=N\NC(=O)c1ccccc1N	35.2	4.6	1.28	-32.1	128.6*	97.5
C/C(=N\NC(=O)c1c(Br)c(C)nn1C)c1ccc(NC(=O)c2ccoc2C)cc1	-12.4	2.0	1.01	-21.8	119.8	99.4
O=C(Nc1ccc(Oc2ccccc2)cc1)C1CCCO1 (stereo not drawn)	19.8	2.2	1.72	-35.7	132.4*	101.9
CC1(C)CC(=O)c2c(oc3ccc(NS(=O)(=O)c4cccc5cccnc45)cc23)C1	-1.2	16.6	0.8	-5.1	103.8	94.8
Cn1c(-c2ccc3c(c2)OCO3)cnc1NCc1ccccc1	7.0	4.7	1.1	-12.6	111.3	102.6
CC(=O)Nc1cc(C(=O)OCC(=O)c2ccccc2)ccc1C	50.0	4.6	1.19	-41.4	136.4*	98.5
O=S(=O)(c1ccc2oc3ccccc3c2c1)N1CCCC1	-12.1	0.6	1.06	2.2	97.9	100.4
Cc1oc2cc3c(C(=O)N4CCCCC4)c(C)oc3cc2c1C(=O)N1CCCCC1	71.4	-30.6	0.88	-42.8	139.1*	132.5
O=C(Oc1cccc(Oc2ccccc2)c1)N1CCOCC1	0.1	8.6	1.1	-6.5	106.0	95.5
CCOC(=O)C1(Cc2ccc(Cl)cc2)CCN(C(=O)c2sc(C)nc2C)CC1	4.7	20.0	0.8	16.6	84.3	87.2
O=C(COC(=O)c1cc[n+]([O-])cc1)Nc1ccc([N+](=O)[O-])cc1	-7.3	3.9	0.87	-2.9	102.4	103.3
O=c1oc2ccccc2c(Nc2ccc3ccccc3c2)c1[N+](=O)[O-]	1.9	-32.8	1.02	10.7	90.2	133.5*
COc1ccc(C(=O)/C=C/c2ccc(O)cc2)c(O)c1CC=C(C)C	-0.9	3.0	5*	0.8	99.3	95.1
COc1ccc(SCC(=O)Nc2ccc(N3CCN(C)CC3)c(F)c2)cc1	24.5	17.1	1.43	9.2	89.8	90.3
Cc1ccc(NC(=S)N2CCCC(c3nc4ccccc4[nH]3)C2)cc1 (stereo not drawn)	0.3	-3.3	0.55	5.5	94.1	109.8
COC(=O)CSc1nc2ccccc2o1	0.4	-2.6	0.97	-10.9	109.9	105.5
CCN=c1scc(-c2ccccc2)n1/N=C/c1ccccn1	165.7*	45.4*	2.96	-76.3	169.7*	60.9
CCCOc1cccc(C(=O)Nc2ccc(Br)cc2F)c1	128.4	-8.0	2.52	-39.2	135.9*	107.8
COc1ccc(COC(=O)NNC(=O)c2ccc(OC)cc2)cc1	0.8	9.9	1.04	-3.9	104.8	93.5
SMILES	APP 5'UTR act	STAT3 blocker	NF-kB expr up	STAT1 blocker	STAT1 activator	STAT3 activator
O=C(COc1ccccc1[N+](=O)[O-])N/N=C/c1cccc(OC(=O)c2ccc3c(c2)OCO3)c1	48.1	8.3	2.52	-45.3	141.4*	91.8
O=C(Nc1nc2cc(Cl)ccc2s1)C1CCCN(S(=O)(=O)c2cccc3cccnc23)C1 (stereo not drawn)	-0.6	5.3	0.59	-9.1	108.3	99.6
Nc1cc(=O)[nH]c(N2CCN(c3ccccc3)CC2)n1	0.3	8.6	0.96	-5.4	103.2	95.8
CCOC(=O)c1sc(=NC(=O)c2ccc(Cl)s2)n(C)c1C	146.1*	-46.6	1.47	-53.9	150.6*	136.8*
CC(C)CC1c2[nH]c3ccccc3c2CCN1C(=O)c1cnccn1 (stereo not drawn)	90.2	-61.0	2.98	-51.5	146.0*	170.8*
CC(=O)c1ccc(NC(=O)CSc2nnc(Cn3cnc4ccccc43)o2)cc1	-11.8	7.3	1.18	9.9	90.8	101.0
OCC1(Cc2ccccc2)CCN(Cc2ccc(C(F)(F)F)cc2)CC1	12.1	2.4	1.3	-6.2	103.8	102.4
Cc1cc(/C=N/NC(N)=S)c(C)n1-c1ccc(Cl)c(Cl)c1	-5.7	1.1	7.81*	-16.0	114.3	97.3
O=c1[nH]c2ccc(Cl)cc2c(O)c1-c1ccccc1	-4.8	82.6*	0.6	45.3*	67.2	29.0
CCCC(=O)N1CCN(c2ccc(NC(=O)c3cc4ccccc4o3)cc2)CC1	-6.6	29.6	0.29	-0.3	100.2	78.1
CN(C)Cc1c(-c2ccc(Cl)cc2)nc2ccccn12	65.1	8.7	2.86	-47.9	140.6*	96.7
CC(C)c1ccc(S(=O)(=O)N2CCCCC2)cc1	5.0	1.2	1.34	4.0	94.7	108.9
Cc1ccc2c(Cl)c(C(=O)NCC3CCCO3)sc2c1 (stereo not drawn)	122.4	17.9	3.9*	-35.8	132.0*	89.4
CSc1ccc(-c2nnn(Cc3ccc(Br)cc3)n2)cc1	-4.2	9.9	1.58	-5.8	105.3	94.5
Cc1ccc(NC(=O)/C=C/c2ccc3c(c2)OCO3)nc1	152.3*	-1.5	0.97	-24.4	121.4	101.4
CCOC(=O)c1sc(NC(=O)c2cccs2)cc1C	168.1*	41.7	4.05*	-41.5	137.8*	69.6
COc1ccc(C2=NN(C(C#N)c3ccc(OC)c(OC)c3)C(c3ccccc3)C2)cc1 (stereo not drawn)	155.1*	-0.1	6.13*	-26.7	124.5	103.1
CC(Sc1nnc(NC2CCCCC2)s1)C(=O)Nc1ccc2c(c1)C(=O)c1ccccc1C2=O (stereo not drawn)	32.1	-0.2	1.22	-47.2	142.0*	98.1
Clc1ccc(C2=Nn3c(nnc3-c3cc(-c4ccccc4)n[nH]3)SC2)cc1	-2.9	14.9	0.96	-9.9	104.9	94.5
CCCCCCNC(=O)c1c(N)n(/N=C/c2ccco2)c2nc3ccccc3nc12	-5.6	-10.0	nt	-38.3	135.3*	108.4
CCc1nc(N2CCN(Cc3ccc4c(c3)OCO4)CC2)c2oc3ccccc3c2n1	-16.6	29.2	1.12	19.6	82.3	84.1
COC(=O)c1ccccc1NC(=O)c1noc2c1CCCC2	-3.8	5.2	0.95	-12.2	112.7	101.2
COc1ccc2c(c1)CC/C2=N\NC(=O)c1ccccc1	42.0	-8.8	1.51	-31.4	129.6*	105.8
COc1ccc(CC(=O)Nc2ccc(-c3noc(COc4ccccc4C)n3)cc2)cc1	-4.3	15.0	1.04	3.6	95.0	91.0
COC(=O)c1ccc(CSCC(=O)Nc2ccccc2)cc1	31.1	13.2	1.13	13.9	85.6	93.0
COc1ccc(N2CCN(CC(=O)NC(=O)NC(C)(C)C)CC2)cc1	-9.8	6.6	1.03	0.8	99.0	100.9
C(=C\c1nnc(-c2cccs2)o1)/c1ccccc1	116.6	12.6	4.97*	-48.4	143.2*	93.7

Bioassay records (PubChem BioAssay)
